Read-outs that look alike come from different tables or passages of the source.
Columns and labels:
[1] = system: SW480 (human colon cancer) cells; test: MTT antiproliferative assay, SW480 cells; type: cell-based; conditions: read-out: IC50 SW480
Procedure, shortened: (§1)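 Cancer cells were grown in RPMI 1640 with 10% FBS and 1% penicillin–streptomycin at 37 °C in humidified CO2. They were harvested with trypsin/EDTA and seeded at 8 × 10^3 cells per well. Cells were exposed to a concentration series in triplicate, with untreated wells as controls, for 72 h. MTT was then added for 4 h at 37 °C and formazan dissolved in DMSO (10 min, 37 °C, dark). Absorbance was read at 490 nm. IC50 is mean ± SD of 3–4 independent experiments.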

[2] = system: A549 (human lung cancer) cells; test: MTT antiproliferative assay, A549 cells; type: cell-based; conditions: read-out: IC50 A549
Procedure, shortened: as §1

[3] = system: MRC-5 (human fetal lung fibroblast cells); test: MTT cytotoxicity assay, MRC-5 normal cells; type: cell-based; conditions: MRC5, 72 h, read-out: IC50 MRC-5
Procedure, shortened: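 Human fetal lung fibroblasts were harvested with trypsin/EDTA and seeded at 8 × 10^3 cells per well. They were treated in triplicate with a concentration series for 72 h, with untreated wells as controls. MTT was added for 4 h at 37 °C and formazan dissolved in DMSO. Absorbance was read at 490 nm. IC50 is mean ± SD of three independent replicates.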

A549 cells [4] = conditions: read-out: IC50 (A549); cited from earlier work
A549 cells [5] = test: Annexin V-FITC/PI apoptosis assay by flow cytometry; type: cell-based, human; conditions: A549, 16.1 μM
Procedure, shortened: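 A549 cells (1 × 10^5) were pre-cultured for 16 h, then exposed to 16.1 μM test compound for 24 h and 48 h. Cells were washed with PBS and 1× binding buffer, then stained with Annexin V-FITC for 15 min. After a further wash, PI was added in binding buffer and apoptosis rates were read by flow cytometry. Values are mean ± SD of three independent experiments, compared with untreated controls by one-way ANOVA and Tukey's test.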

A549 cells [6] = test: Cell cycle analysis by PI staining and flow cytometry; type: cell-based, human; conditions: A549, 16.1 μM
Procedure, shortened: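 A549 cells (5 × 10^4) were pre-cultured for 16 h in high-glucose DMEM, then treated with 16.1 μM test compound for 24 h and 48 h. Cells were harvested with 0.25% trypsin, washed in PBS, and stained with propidium iodide plus 1 U RNase A. DNA content was measured by flow cytometry. Values are mean ± SD of three independent experiments, compared with control by one-way ANOVA and Tukey's test.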

[7] = MTT, 72 h, mean ± SD of 3–4 independent replicates

Molecule	IC50 ([1]; Homo sapiens, SW480, 72 h)	IC50 ([2]; Homo sapiens, A549, 72 h)	other results
COc1ccc(NC(=O)Cn2cc(Cn3c(-c4cc(OC)c(OC)c(OC)c4)nc4ccccc43)nn2)cc1 [Compound 9j, N-(4-Methoxyphenyl)-2-(4-((2-(3,4,5-trimethoxyphenyl)-1H-benzo[d]imidazol-1-yl)methyl)-1H-1,2,3-triazol-1-yl)acetamide]	68.1 ± 2.2 µM	57.6 ± 5.7 µM	–
CCc1ccc(NC(=O)Cn2cc(Cn3c(-c4cc(OC)c(OC)c(OC)c4)nc4ccccc43)nn2)cc1 [Compound 9l, N-(4-Ethylphenyl)-2-(4-((2-(3,4,5-trimethoxyphenyl)-1H-benzo[d]imidazol-1-yl)methyl)-1H-1,2,3-triazol-1-yl)acetamide]	65.3 ± 1 µM	50.3 ± 6.7 µM	–
COc1cc(-c2nc3ccccc3n2Cc2cn(CC(=O)Nc3ccc(C)cc3)nn2)cc(OC)c1OC [Compound 9a, N-(p-Tolyl)-2-(4-((2-(3,4,5-trimethoxyphenyl)-1H-benzo[d]imidazol-1-yl)methyl)-1H-1,2,3-triazol-1-yl)acetamide]	77.2 ± 3.2 µM	67.4 ± 3.4 µM	–
COc1cc(-c2nc3ccccc3n2Cc2cn(CC(=O)Nc3ccccc3)nn2)cc(OC)c1OC [Compound 9b, N-Phenyl-2-(4-((2-(3,4,5-trimethoxyphenyl)-1H-benzo[d]imidazol-1-yl)methyl)-1H-1,2,3-triazol-1-yl)acetamide]	158 ± 7.8 µM	114 ± 5 µM	–
COc1cc(-c2nc3ccc(C)cc3[nH]2)cc(OC)c1OC [Compound I, 6-methyl-2-(3,4,5-trimethoxyphenyl)-1H-benzo[d]imidazole]	–	–	IC50 (A549 cells [4]): 39.4 µM
COc1cc(-c2nc3ccccc3n2Cc2cn(CC(=O)NCc3ccccc3)nn2)cc(OC)c1OC [Compound 9m, N-Benzyl-2-(4-((2-(3,4,5-trimethoxyphenyl)-1H-benzo[d]imidazol-1-yl)methyl)-1H-1,2,3-triazol-1-yl)acetamide]	72.3 ± 5.3 µM	47.9 ± 2.7 µM	–
COc1cc(-c2nc3ccccc3n2Cc2cn(CC(=O)Nc3ccc(Br)cc3)nn2)cc(OC)c1OC [Compound 9d, N-(4-Bromophenyl)-2-(4-((2-(3,4,5-trimethoxyphenyl)-1H-benzo[d]imidazol-1-yl)methyl)-1H-1,2,3-triazol-1-yl)acetamide]	> 200 µM	> 200 µM	–
N.N.[Cl][Pt][Cl] [Cisplatin, reference compound]	–	–	IC50 [2, 7]: 7.4 ± 1.6 µM
N-(2-Nitrophenyl)-2-(4-((2-(3,4,5-trimethoxyphenyl)-1H-benzo[d]imidazol-1-yl)methyl)-1H-1,2,3-triazol-1-yl)acetamide [Compound 9c]	–	–	IC50 [1, 7]: 22.5 ± 3.9 µM; IC50 [2, 7]: 23.5 ± 3.6 µM
COc1cc(-c2nc3ccccc3n2Cc2cn(CC(=O)Nc3ccc(Cl)cc3Cl)nn2)cc(OC)c1OC [Compound 9g, N-(2,4-Dichlorophenyl)-2-(4-((2-(3,4,5-trimethoxyphenyl)-1H-benzo[d]imidazol-1-yl)methyl)-1H-1,2,3-triazol-1-yl)acetamide]	64.5 ± 3.3 µM	31.5 ± 4.2 µM	–

Further lines, with some results ahead:

IC50 ([1]; Homo sapiens, SW480, 72 h)	IC50 ([2]; Homo sapiens, A549, 72 h)	Molecule	other results
30.4 ± 3.6 µM	22.2 ± 4 µM	COc1cc(-c2nc3ccccc3n2Cc2cn(CC(=O)Nc3ccccc3Cl)nn2)cc(OC)c1OC [Compound 9e, N-(2-Chlorophenyl)-2-(4-((2-(3,4,5-trimethoxyphenyl)-1H-benzo[d]imidazol-1-yl)methyl)-1H-1,2,3-triazol-1-yl)acetamide]	IC50 [3]: 105 ± 7.1 µM
19.7 ± 2.7 µM	16.1 ± 1.1 µM	COc1ccc(NC(=O)Cn2cc(Cn3c(-c4cc(OC)c(OC)c(OC)c4)nc4ccccc43)nn2)c(OC)c1 [Compound 9f, N-(2,4-Dimethoxyphenyl)-2-(4-((2-(3,4,5-trimethoxyphenyl)-1H-benzo[d]imidazol-1-yl)methyl)-1H-1,2,3-triazol-1-yl)acetamide]	rate of early apoptosis (Q3) (A549 cells [5]; 24 h): 3.79%; rate of late apoptosis (Q2) (A549 cells [5]; 24 h): 1.63%; rate of early apoptosis (Q3) (A549 cells [5]; 48 h): 12.2%; rate of late apoptosis (Q2) (A549 cells [5]; 48 h): 4.01%; changes in the number of cells in the cell cycle phases compared to control (A549 cells [6]; 24 h): not significant; number of cells in the G2/M phase (A549 cells [6]; 48 h, non-significant decrease): 12.05%; number of cells in the S phase (A549 cells [6]; 48 h, p < 0.001 vs control): 33.04%; number of cells in the G0/G1 phase (A549 cells [6]; 48 h, p < 0.01 vs control): 54.91%; IC50 [3]: 121 ± 6.7 µM
62.4 ± 3.7 µM	48.9 ± 2.2 µM	COc1cc(-c2nc3ccccc3n2Cc2cn(CC(=O)Nc3ccccc3F)nn2)cc(OC)c1OC [Compound 9o, N-(2-Fluorophenyl)-2-(4-((2-(3,4,5-trimethoxyphenyl)-1H-benzo[d]imidazol-1-yl)methyl)-1H-1,2,3-triazol-1-yl)acetamide]	–
43.8 ± 2.5 µM	32.5 ± 4.2 µM	COc1cc(-c2nc3ccccc3n2Cc2cn(CC(=O)Nc3ccccc3[N+](=O)[O-])nn2)cc(OC)c1OC [Compound 9h, N-(2-Nitrophenyl)-2-(4-((2-(3,4,5-trimethoxyphenyl)-1H-benzo[d]imidazol-1-yl)methyl)-1H-1,2,3-triazol-1-yl)acetamide]	–
53.5 ± 6.4 µM	37.9 ± 0.14 µM	COc1cc(-c2nc3ccccc3n2Cc2cn(CC(=O)Nc3cccc(C)c3C)nn2)cc(OC)c1OC [Compound 9k, N-(2,3-Dimethylphenyl)-2-(4-((2-(3,4,5-trimethoxyphenyl)-1H-benzo[d]imidazol-1-yl)methyl)-1H-1,2,3-triazol-1-yl)acetamide]	–
0.59 ± 0.07 µM	0.46 ± 0.02 µM	COc1cccc2c1C(=O)c1c(O)c3c(c(O)c1C2=O)C[C@@](O)(C(=O)CO)C[C@@H]3O[C@H]1C[C@H](N)[C@H](O)[C@H](C)O1 [Doxorubicin, reference compound]	IC50 [3]: 0.39 ± 0.06 µM
51.5 ± 4.6 µM	29.3 ± 6.6 µM	COc1cc(-c2nc3ccccc3n2Cc2cn(CC(=O)Nc3ccc(C)cc3C)nn2)cc(OC)c1OC [Compound 9i, N-(2,4-Dimethylphenyl)-2-(4-((2-(3,4,5-trimethoxyphenyl)-1H-benzo[d]imidazol-1-yl)methyl)-1H-1,2,3-triazol-1-yl)acetamide]	–
34.3 ± 3.1 µM	20.3 ± 2 µM	COc1cc(-c2nc3ccccc3n2Cc2cn(CC(=O)Nc3cccc(Cl)c3)nn2)cc(OC)c1OC [Compound 9n, N-(3-Chlorophenyl)-2-(4-((2-(3,4,5-trimethoxyphenyl)-1H-benzo[d]imidazol-1-yl)methyl)-1H-1,2,3-triazol-1-yl)acetamide]	IC50 [3]: 124.2 ± 0.4 µM

— publication PMC12506886 (RSC Advances, 2025)
